# Measurements reported in ChEMBL document CHEMBL2029228, “Antimalarial activity of 9a-N substituted 15-membered azalides with improved in vitro and in vivo activity over azithromycin” (J Med Chem, 2012).
# pIC50: −log10 of the molar value.
# What was measured:
# [1] = test system: Plasmodium falciparum; experiment: Antimalarial activity against mefloquine-resistant Plasmodium falciparum TM91C235 assessed as [3H]hypoxanthine incorporation after 48 hrs; type: functional, organism-based
# In short: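 Tritiated hypoxanthine incorporation assay (Desjardins method, Milhous modification) with 48 h drug exposure. Uses P. falciparum clone TM91C235 (Southeast Asian, mefloquine-resistant). Compounds 2-fold diluted over 11 concentrations. IC50 derived by nonlinear logistic dose-response fitting, averaged where multiple runs were done.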
# [2] = test system: HepG2; experiment: Cytotoxicity against human HepG2 cells after 24 hrs by MTS assay; type: cell-based; conditions: HepG2, 24 h
# In short: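 HepG2 cells kept in RPMI 1640 with 10% FBS plus antibiotics at 37 °C, 5% CO₂. 50 000 cells per well exposed to 10 two-fold serial dilutions for 24 h. MTS reagent then added for 2 h more, absorbance read at 490 nm, IC50 derived.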
Compound,pIC50 [1],pIC50 [2]
CC[C@H]1OC(=O)[C@H](C)[C@@H](O[C@H]2C[C@@](C)(OC)[C@@H](O)[C@H](C)O2)[C@H](C)[C@@H](O[C@@H]2O[C@H](C)C[C@H](N(C)C)[C@H]2O)[C@](C)(O)C[C@@H](C)CN(CCCNC(=O)Cc2ccc3ccccc3c2)[C@H](C)[C@@H](O)[C@]1(C)O,7.10,4.40
CC[C@H]1OC(=O)[C@H](C)[C@@H](O[C@H]2C[C@@](C)(OC)[C@@H](O)[C@H](C)O2)[C@H](C)[C@@H](O[C@@H]2O[C@H](C)C[C@H](N(C)C)[C@H]2O)[C@](C)(O)C[C@@H](C)CN(CCC(=O)NCCCCc2ccccc2)[C@H](C)[C@@H](O)[C@]1(C)O,6.79,4.40
CC[C@H]1OC(=O)[C@H](C)[C@@H](O[C@H]2C[C@@](C)(OC)[C@@H](O)[C@H](C)O2)[C@H](C)[C@@H](O[C@@H]2O[C@H](C)C[C@H](N(C)C)[C@H]2O)[C@](C)(O)C[C@@H](C)CN(CCCNCc2ccccc2)[C@H](C)[C@@H](O)[C@]1(C)O,6.98,< 4.30
CC[C@H]1OC(=O)[C@H](C)[C@@H](O[C@H]2C[C@@](C)(OC)[C@@H](O)[C@H](C)O2)[C@H](C)[C@@H](O[C@@H]2O[C@H](C)C[C@H](N(C)C)[C@H]2O)[C@](C)(O)C[C@@H](C)CN(CCCNC(=O)CCCc2ccccc2)[C@H](C)[C@@H](O)[C@]1(C)O,7.07,< 4.30
CC[C@H]1OC(=O)[C@H](C)[C@@H](O[C@H]2C[C@@](C)(OC)[C@@H](O)[C@H](C)O2)[C@H](C)[C@@H](O[C@@H]2O[C@H](C)C[C@H](N(C)C)[C@H]2O)[C@](C)(O)C[C@@H](C)CN(CCCNC(=O)Cc2ccccc2)[C@H](C)[C@@H](O)[C@]1(C)O,6.63,< 4.30
CC[C@H]1OC(=O)[C@H](C)[C@@H](O)[C@H](C)[C@@H](O[C@@H]2O[C@H](C)C[C@H](N(C)C)[C@H]2O)[C@](C)(O)C[C@@H](C)CN(CCCNCc2cccc3ccccc23)[C@H](C)[C@@H](O)[C@]1(C)O,7.26,4.42
CC[C@H]1OC(=O)[C@H](C)[C@@H](O[C@H]2C[C@@](C)(OC)[C@@H](O)[C@H](C)O2)[C@H](C)[C@@H](O[C@@H]2O[C@H](C)C[C@H](N(C)C)[C@H]2O)[C@](C)(O)C[C@@H](C)CN(CCCNCc2cccc3ccccc23)[C@H](C)[C@@H](O)[C@]1(C)O,7.60,5.00
CC[C@H]1OC(=O)[C@H](C)[C@@H](O[C@H]2C[C@@](C)(OC)[C@@H](O)[C@H](C)O2)[C@H](C)[C@@H](O[C@@H]2O[C@H](C)C[C@H](N(C)C)[C@H]2O)[C@](C)(O)C[C@@H](C)CN(CCCNCc2cccnc2)[C@H](C)[C@@H](O)[C@]1(C)O,6.41,< 4.30
CC[C@H]1OC(=O)[C@H](C)[C@@H](O)[C@H](C)[C@@H](O)[C@](C)(O)C[C@@H](C)CN(CCCNCc2ccc3ccccc3n2)[C@H](C)[C@@H](O)[C@]1(C)O,5.71,< 4.30
CC[C@H]1OC(=O)[C@H](C)[C@@H](O)[C@H](C)[C@@H](O[C@@H]2O[C@H](C)C[C@H](N(C)C)[C@H]2O)[C@](C)(O)C[C@@H](C)CN(CCCNCc2cccnc2)[C@H](C)[C@@H](O)[C@]1(C)O,5.60,< 4.30
CC[C@H]1OC(=O)[C@H](C)[C@@H](O)[C@H](C)[C@@H](O)[C@](C)(O)C[C@@H](C)CN(CCCNCc2cnc3ccccc3c2)[C@H](C)[C@@H](O)[C@]1(C)O,5.72,< 4.30
CC[C@H]1OC(=O)[C@H](C)[C@@H](O[C@H]2C[C@@](C)(OC)[C@@H](O)[C@H](C)O2)[C@H](C)[C@@H](O[C@@H]2O[C@H](C)C[C@H](N(C)C)[C@H]2O)[C@](C)(O)C[C@@H](C)CN(CCCNC(=O)[C@H](C)c2ccc3cc(OC)ccc3c2)[C@H](C)[C@@H](O)[C@]1(C)O,7.24,4.70
CC[C@H]1OC(=O)[C@H](C)[C@@H](O[C@H]2C[C@@](C)(OC)[C@@H](O)[C@H](C)O2)[C@H](C)[C@@H](O[C@@H]2O[C@H](C)C[C@H](N(C)C)[C@H]2O)[C@](C)(O)C[C@@H](C)CN(CCCNCc2ccccn2)[C@H](C)[C@@H](O)[C@]1(C)O,5.83,–
CC[C@H]1OC(=O)[C@H](C)[C@@H](O[C@H]2C[C@@](C)(OC)[C@@H](O)[C@H](C)O2)[C@H](C)[C@@H](O[C@@H]2O[C@H](C)C[C@H](N(C)C)[C@H]2O)[C@](C)(O)C[C@@H](C)CN(CCCNc2ncnc3[nH]cnc23)[C@H](C)[C@@H](O)[C@]1(C)O,< 5.19,< 4.30
CC[C@H]1OC(=O)[C@H](C)[C@@H](O)[C@H](C)[C@@H](O[C@@H]2O[C@H](C)C[C@H](N(C)C)[C@H]2O)[C@](C)(O)C[C@@H](C)CN(CCCNCc2ccncc2)[C@H](C)[C@@H](O)[C@]1(C)O,5.41,< 4.30
CC[C@H]1OC(=O)[C@H](C)[C@@H](O[C@H]2C[C@@](C)(OC)[C@@H](O)[C@H](C)O2)[C@H](C)[C@@H](O[C@@H]2O[C@H](C)C[C@H](N(C)C)[C@H]2O)[C@](C)(O)C[C@@H](C)CN(CCCNCCCc2ccccc2)[C@H](C)[C@@H](O)[C@]1(C)O,6.97,4.40

Compound,pIC50 [1],pIC50 [2]
CC[C@H]1OC(=O)[C@H](C)[C@@H](O[C@H]2C[C@@](C)(OC)[C@@H](O)[C@H](C)O2)[C@H](C)[C@@H](O[C@@H]2O[C@H](C)C[C@H](N(C)C)[C@H]2O)[C@](C)(O)C[C@@H](C)CN(CCCNC(=O)Cc2cccc3ccccc23)[C@H](C)[C@@H](O)[C@]1(C)O,7.21,–
CC[C@H]1OC(=O)[C@H](C)[C@@H](O[C@H]2C[C@@](C)(OC)[C@@H](O)[C@H](C)O2)[C@H](C)[C@@H](O[C@@H]2O[C@H](C)C[C@H](N(C)C)[C@H]2O)[C@](C)(O)C[C@@H](C)CN(CCCNCc2cnc3ccccc3c2)[C@H](C)[C@@H](O)[C@]1(C)O,7.30,4.35
CC[C@H]1OC(=O)[C@H](C)[C@@H](O)[C@H](C)[C@@H](O[C@@H]2O[C@H](C)C[C@H](N(C)C)[C@H]2O)[C@](C)(O)C[C@@H](C)CN(CCCNCc2cnc3ccccc3c2)[C@H](C)[C@@H](O)[C@]1(C)O,6.70,–
CC[C@H]1OC(=O)[C@H](C)[C@@H](O[C@H]2C[C@@](C)(OC)[C@@H](O)[C@H](C)O2)[C@H](C)[C@@H](O[C@@H]2O[C@H](C)C[C@H](N(C)C)[C@H]2O)[C@](C)(O)C[C@@H](C)CN(CCCNC(=O)c2ocnc2C)[C@H](C)[C@@H](O)[C@]1(C)O,6.06,–
CC[C@H]1OC(=O)[C@H](C)[C@@H](O[C@H]2C[C@@](C)(OC)[C@@H](O)[C@H](C)O2)[C@H](C)[C@@H](O[C@@H]2O[C@H](C)C[C@H](N(C)C)[C@H]2O)[C@](C)(O)C[C@@H](C)CN(CCC(=O)NCc2ccccc2)[C@H](C)[C@@H](O)[C@]1(C)O,6.58,< 4.30
CC[C@H]1OC(=O)[C@H](C)[C@@H](O[C@H]2C[C@@](C)(OC)[C@@H](O)[C@H](C)O2)[C@H](C)[C@@H](O[C@@H]2O[C@H](C)C[C@H](N(C)C)[C@H]2O)[C@](C)(O)C[C@@H](C)CN(CCCNCc2ccc3ccccc3n2)[C@H](C)[C@@H](O)[C@]1(C)O,7.21,4.55
CC[C@H]1OC(=O)[C@H](C)[C@@H](O)[C@H](C)[C@@H](O[C@@H]2O[C@H](C)C[C@H](N(C)C)[C@H]2O)[C@](C)(O)C[C@@H](C)CN(CCCNC(=O)Cc2cccc3ccccc23)[C@H](C)[C@@H](O)[C@]1(C)O,5.86,–
CC[C@H]1OC(=O)[C@H](C)[C@@H](O[C@H]2C[C@@](C)(OC)[C@@H](O)[C@H](C)O2)[C@H](C)[C@@H](O[C@@H]2O[C@H](C)C[C@H](N(C)C)[C@H]2O)[C@](C)(O)C[C@@H](C)CN(CCC(=O)NCCc2ccccc2)[C@H](C)[C@@H](O)[C@]1(C)O,6.44,< 4.30
CC[C@H]1OC(=O)[C@H](C)[C@@H](O)[C@H](C)[C@@H](O[C@@H]2O[C@H](C)C[C@H](N(C)C)[C@H]2O)[C@](C)(O)C[C@@H](C)CN(CCCNc2ccnc3ccccc23)[C@H](C)[C@@H](O)[C@]1(C)O,6.36,< 4.30
CC[C@H]1OC(=O)[C@H](C)[C@@H](O)[C@H](C)[C@@H](O[C@@H]2O[C@H](C)C[C@H](N(C)C)[C@H]2O)[C@](C)(O)C[C@@H](C)CN(CCCNCc2ccc3ccccc3n2)[C@H](C)[C@@H](O)[C@]1(C)O,6.79,–
CC[C@H]1OC(=O)[C@H](C)[C@@H](O[C@H]2C[C@@](C)(OC)[C@@H](O)[C@H](C)O2)[C@H](C)[C@@H](O[C@@H]2O[C@H](C)C[C@H](N(C)C)[C@H]2O)[C@](C)(O)C[C@@H](C)CN(CCCNC(=O)CCCCc2ccccc2)[C@H](C)[C@@H](O)[C@]1(C)O,7.04,4.31
CC[C@H]1OC(=O)[C@H](C)[C@@H](O[C@H]2C[C@@](C)(OC)[C@@H](O)[C@H](C)O2)[C@H](C)[C@@H](O[C@@H]2O[C@H](C)C[C@H](N(C)C)[C@H]2O)[C@](C)(O)C[C@@H](C)CN(CCCNc2cc(C)nc3ccc(OC)cc23)[C@H](C)[C@@H](O)[C@]1(C)O,6.07,< 4.30
CC[C@H]1OC(=O)[C@H](C)[C@@H](O[C@H]2C[C@@](C)(OC)[C@@H](O)[C@H](C)O2)[C@H](C)[C@@H](O[C@@H]2O[C@H](C)C[C@H](N(C)C)[C@H]2O)[C@](C)(O)C[C@@H](C)CN(CCC(=O)NCCCc2ccccc2)[C@H](C)[C@@H](O)[C@]1(C)O,7.05,4.40
CC[C@H]1OC(=O)[C@H](C)[C@@H](O)[C@H](C)[C@@H](O)[C@](C)(O)C[C@@H](C)CN(CCCNC(=O)c2ocnc2C)[C@H](C)[C@@H](O)[C@]1(C)O,< 4.67,–
CC[C@H]1OC(=O)[C@H](C)[C@@H](O)[C@H](C)[C@@H](O[C@@H]2O[C@H](C)C[C@H](N(C)C)[C@H]2O)[C@](C)(O)C[C@@H](C)CN(CCCNC(=O)[C@H](C)c2ccc3cc(OC)ccc3c2)[C@H](C)[C@@H](O)[C@]1(C)O,6.28,–
